Screening data from PubChem.
H69AR inhibit = blocks growth of human H69AR lung tumor cells; viability, % at 10 µM; hit rate 6% among 85,000; H69AR lung tumor viability, ATP luminescence, 72 h; stronger effect = lower value;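 active = viability at or below 40%; inactive = viability above 40%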;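 note: multidrug resistant small cell line overexpressing MRP-1 efflux transporter; 100% = mean luminescence of untreated control wells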
HCT116 bCat-KO = beta-catenin-lacking colon tumor cell growth suppression; HCT116 beta-catenin knockout viability, CellTiter-Glo, 60 h; stronger effect = lower value; viability, % at 10 µM; AID 818; hit rate 1.5% among 140,000;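 active = viability at or under a set limit, the compound median less 4 SD, cut at about 6% in these data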;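 note: 0% = Hyamine 1622 control at 20 µM and 100% = untreated cell control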
Fibroblast inh = blocks proliferation of human lung fibroblasts. LL 47 human lung fibroblast viability, ATP luminescence; stronger effect = lower value. AID 719. viability, % at 10 µM. hit rate 1.1% among 85,000;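 active = viability at or below 50% in the single dose screen; inactive = viability above 50%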;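 note: compound exposure lasted 72 h before the ATP readout; 100% = median luminescence of untreated cell-only wells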
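Benchmarks: Cell-only wells, no compound | Test system: LL 47 human lung fibroblasts, passage 12 or lower | Input: 1,150 cells/well | Measured by: CellTiter-Glo luminescence measuring cellular ATP | Medium: IMEM, 15% FBS supplement | Schedule: Overnight attachment after seeding, then 72 h compound exposure at 37 °C | Doses: Compound addition at 0.1% DMSO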
HCT116 PTEN-null = PTEN-deleted cell growth suppression; HCT116 PTEN-null viability, CellTiter-Glo, 60 h; stronger effect = lower value; viability, % at 10 µM; hit rate 1.2% among 140,000; AID 827;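 active = viability at or below a set limit, 4 SD under the median of all tested compounds, cut at about 3.7% in these data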;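 note: PTEN knockout HCT116 line with beta catenin targeted HCT116 as companion control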
HUVEC inhibit = blocks proliferation of human endothelial cells. viability, % at 10 µM (by protocol). HUVEC proliferation, CellTiter-Glo luminescence, 72 h; stronger effect = lower value. hit rate 1.1% among 86,000;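 active = viability at or below 30%; inactive = viability above 30%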;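 note: 100% = median luminescence of DMSO-only cell control wells on each plate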
PTK2B oligo ant = antagonists of human Pyk2 oligomerization; Q14289; Q293 cells, Pyk2 FERM NanoBiT luminescence; stronger effect = lower value; z-score (the deposit names both 25 µM and 10 µM); hit rate 0.83% among 99,000; AID 1347419;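 active = Z-score of -3 or lower, scaled per plate to the spread of control and sample wells; inactive = z-score above -3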;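 note: negative z-score means lost luminescence so less FERM oligomerization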
An asterisk follows results filed as active; · = not tested or not shown. The sample as a whole holds a higher share of hits than the screen did.

SMILES | H69AR inhibit | HCT116 bCat-KO | Fibroblast inh | HCT116 PTEN-null | HUVEC inhibit | PTK2B oligo ant
CCCCCN=Cc1c(C)[nH]n(-c2nc3ccccc3s2)c1=O | 6.4* | 17.1 | 29.3* | 16.2 | 12.9* | -0.25
Cc1ccc(S(=O)(=O)NC2CCOC(C)(C)C2)cc1 (stereo unspecified) | 71.5 | 91.6 | 102.8 | 92.4 | 89.2 | 0.29
Cc1[nH]c2ccccc2c1C1C(c2ccccc2)=NN=C(C(C)C)N1O (stereo unspecified) | 87.8 | 86.7 | 87.6 | 92.8 | 102.6 | -3.56*
N#CCC(=O)N1CCn2c1nc1ccccc12 | 96.9 | 93.9 | 89.4 | 96.4 | 98.0 | 1.74
Fc1cc(NCc2ccccc2)nc(NCc2ccccc2)n1 | · | 57.9 | · | 52.4 | · | ·
Cn1cc(SCC(=O)Nc2nc3ccccc3s2)c2ccccc21 | 71.3 | 85.1 | 97.1 | 75.6 | 10.5* | -0.08
CSc1nnc2c3cc(F)ccc3n(Cc3ccccc3)c2n1 | 33.5* | · | 81.4 | · | 56.4 | -0.29
Cc1cc(N)ccc1N1CCCC1 | · | 87.9 | · | 91.2 | · | -0.69
O=C(CC1NC(=O)NC1=O)Nc1ccc(Cl)cc1 (stereo unspecified) | 99.5 | 99.1 | 103.6 | 97.3 | 93.5 | 0.56
Cc1ccc(S(=O)(=O)N2CCN(C(=O)COc3ccc(NC(=O)c4ccco4)cc3)CC2)cc1 | 36.6* | 89.7 | 105.6 | 82.4 | 88.5 | 0.61
Cc1c(C(=O)N2c3ccccc3Sc3ccccc32)cccc1[N+](=O)[O-] | · | 82.0 | · | 83.0 | · | ·
Cc1cc2nc(SCCOC(=O)Nc3ccc(Cl)cc3)nc(C)c2cc1C | · | 103.1 | · | 91.8 | · | 1.63
COc1ccc(C(C(=O)NC(C)(C)C)N(CC2CCCO2)C(=O)CCC(=O)Nc2cc(C)on2)cc1 (stereo unspecified) | · | 83.2 | · | 82.4 | · | 0.34
Cc1ccccc1-n1cnc2cc(NCc3cccs3)ccc21 | 20.1* | 45.8 | 68.9 | 49.9 | 77.3 | -0.28
O=C(CSc1nc(-c2ccco2)cc(C(F)(F)F)n1)Nc1cccnc1 | 20.5* | 67.8 | 85.1 | 65.2 | 69.0 | -0.48
CC1CCCCN1C(=O)CSc1nnc(CSc2ncccn2)n1C (stereo unspecified) | 97.4 | 91.0 | 102.9 | 101.0 | 107.7 | 0.11
COc1ccc(-c2coc3cc4oc(=O)cc(-c5ccccc5)c4cc23)cc1F | · | 2.6* | · | 2.1* | · | -0.72
COc1ccc(N(C)C2=NS(=O)(=O)c3ccccc32)cc1 | 17.4* | 22.6 | 65.8 | 23.8 | 59.2 | 0.87
COc1ccc2c(c1)CCc1c(C(=O)Nc3ccn(Cc4ccc(C)cc4)n3)noc1-2 | 10.4* | 29.8 | 93.3 | 46.9 | 37.7 | 1.3
O=C(CSc1nc2ccc(NC(=O)CSc3nnnn3Cc3ccccc3)cc2s1)Nc1ccccc1 | 106.8 | 75.9 | 74.9 | 73.8 | 58.6 | 2.17
CCOc1cc(NC(=O)c2ccco2)c(OCC)cc1NC(=O)Cc1cccc(OC)c1 | 73.7 | 95.0 | 97.1 | 107.5 | 91.2 | 0.54
CCOCCCNCc1ccc(OC)c(OC)c1 | 87.3 | 99.0 | 96.5 | 90.6 | 107.8 | 0.27
N=C1C(c2nc3ccccc3s2)=C(O)CN1Cc1ccccc1 | 17.1* | 31.0 | 52.4 | 30.9 | 46.3 | -1.32
CCOC(=O)N1CCN(C(=O)c2ccc(Cl)c(S(=O)(=O)Nc3ccccc3)c2)CC1 | 31.6* | 94.5 | 103.5 | 91.3 | 95.1 | 0.28
O=C(CSc1ncnc2c1cnn2Cc1ccccc1)Nc1ccc2c(c1)OCCO2 | 33.5* | 67.5 | 94.4 | 72.9 | 94.6 | -0.25
SMILES | H69AR inhibit | HCT116 bCat-KO | Fibroblast inh | HCT116 PTEN-null | HUVEC inhibit | PTK2B oligo ant
COC(=O)C1CCN(S(=O)(=O)c2ccc(OC)cc2)CC1 | 106.7 | 97.5 | 98.1 | 102.2 | 99.4 | 1.32
CCN(CC)CCNS(=O)(=O)c1ccc(OC)c(Br)c1 | · | 83.7 | · | 85.8 | · | -0.14
Cc1cc(C(=O)Nc2ccccc2)oc1C | 91.7 | 88.7 | 112.6 | 89.9 | 105.0 | -0.28
CN(C)Cc1nc2c(c(=O)[nH]1)C1(CCCCC1)Cc1ccccc1-2 | 7.2* | 40.2 | 72.8 | 60.2 | 82.7 | -1.17
C=CCOC(=O)C1=C(C)NC(SCC)=C(C#N)C1c1ccc(Cl)cc1 (stereo unspecified) | 69.9 | 8.6 | 83.8 | 7.9 | 53.8 | -3.19*
Cc1ccc(NC(=O)Cn2c(=O)oc3cc(S(=O)(=O)N4CCC(C)CC4)ccc32)cc1C | 16.9* | 81.0 | 88.8 | 99.0 | 77.4 | ·
COc1ccccc1C(=O)N(NC(=O)Oc1ccccc1)C(C)(C)C | · | 95.8 | · | 105.0 | · | ·
CCOc1ccc2c(c1)-c1c(ssc1=S)C(C)(C)N2C(=O)c1ccco1 | · | 11.5 | · | 15.2 | · | ·
CCOc1ccc(/C=C2/C(=O)N(c3ccc(OC)cc3)C(=S)N2CC(=O)OC)cc1OCC | 44.1 | 60.3 | 71.5 | 52.2 | 70.8 | -2.83
Cc1cc(C)c(NC(=O)CSc2nc3ccc(NC(=O)CSc4nnnn4Cc4ccccc4)cc3s2)c(C)c1 | 14.1* | · | 83.0 | · | 84.0 | 0.02
CON(C)c1nc(OCC#N)nc(N(C)C)n1 | · | 88.1 | · | 94.3 | · | ·
CCCN(CCC)C1=CC(=[N+]2CCCC2)CC(C)(C)C1 | · | 12.4 | · | 11.3 | · | ·
Cc1nc2ccccn2c1C(=O)N=Nc1c(O)n(CCC(C)C)c2ccccc12 | · | 24.0 | · | 16.7 | · | -0.71
COc1ccccc1/C=N/n1c(C)nnc1-n1nc(C)cc1C | 94.2 | 107.7 | 105.7 | 115.5 | 100.7 | 0.28
O=C(Nc1nc2ccccc2s1)c1cc2c(s1)-c1ccccc1OC2 | 17.7* | 61.4 | 30.4* | 48.3 | 44.8 | ·
Clc1cccc(N/N=C/c2ccc(N3CCOCC3)s2)c1 | · | 85.5 | · | 88.8 | · | ·
Cc1ccsc1/C=C/C1=Cc2c(sc(NC(=O)CSc3n[nH]c(N)n3)c2C#N)C(C)(C)C1 | 1.7* | 75.2 | 89.2 | 73.7 | 14.8* | -0.69
CCNC(=O)CSc1nnc(-c2cc(-c3ccc(Cl)cc3)nc3ccccc23)o1 | · | 92.0 | · | 79.9 | · | ·
Cc1cc(N(CC(=O)NC(C)C)S(C)(=O)=O)ccc1Br | · | 92.9 | · | 93.7 | · | ·
COC(=O)[C@@]1(Cc2ccc(OC)cc2)[C@@H]2C(=CC(=O)[C@H]2CC(=O)C(=O)N2CCCC2)CN1C(=O)c1ccccc1 | · | 1.9* | · | 2.0* | · | ·
CCOc1ccc(NC(=S)NN(C)C(=S)Nc2ccc(OCC)cc2)cc1 | · | 93.8 | · | 100.7 | · | ·
COc1ccc(C(C)(C)C)cc1NC(=O)c1cc(S(=O)(=O)N(C)C)ccc1N1CCCC1 | · | 68.2 | · | 67.5 | · | ·
O=C(N/N=C/c1cn(-c2ccccc2)nc1-c1cccs1)c1ccccc1F | · | 38.5 | · | 40.8 | · | -2.38
N#Cc1c(N)n(C2CCCCC2)c2nc3ccccc3nc12 | 34.6* | 87.0 | 68.9 | 74.3 | 69.5 | -1.64
COC(=O)NNC(=S)NCc1ccccc1 | · | 105.1 | · | 100.7 | · | 1.12
